In ChEMBL document CHEMBL2021776, “Highly potent and selective fluorescent antagonists of the human adenosine A₃ receptor based on the 1,2,4-triazolo[4,3-a]quinoxalin-1-one scaffold” (J Med Chem, 2012):
Activity calls are given as the source filed them. No cut-off for these calls is given here.

How the values were obtained:
[1] = target: T1, Adenosine receptor A3 (Homo sapiens, UniProt P0DMS8); assay: Antagonist activity at human adenosine A3 receptor expressed in forskolin-stimulated CHO cells assessed as inhibition of NECA-induced CRE-SPAP gene transcription by measuring intracellular cAMP level after 5 hrs; type: functional, cell-based
T1 sequence (P0DMS8 whole entry): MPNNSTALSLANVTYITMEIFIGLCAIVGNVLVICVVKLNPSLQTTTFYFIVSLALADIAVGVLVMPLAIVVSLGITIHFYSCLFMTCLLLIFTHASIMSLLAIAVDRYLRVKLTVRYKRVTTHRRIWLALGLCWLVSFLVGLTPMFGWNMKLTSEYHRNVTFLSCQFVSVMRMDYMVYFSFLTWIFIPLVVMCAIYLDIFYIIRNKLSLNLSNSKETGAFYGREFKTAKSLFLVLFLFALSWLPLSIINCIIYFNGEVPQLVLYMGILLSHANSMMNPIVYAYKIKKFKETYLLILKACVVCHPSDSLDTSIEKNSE
How it was run: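 Clonal CHO cells co-expressing CRE-SPAP reporter and human A3 receptor, serum-starved 18 h. Three antagonist concentrations for 30 min at 37 °C, then NECA curves for 30 min, then 1 μM forskolin for 5 h. After 1 h in fresh medium and 65 °C heat step, SPAP activity read as 4-nitrophenyl phosphate hydrolysis (405 nm). Curves globally fitted to an interaction model.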

[2] = target: T2, Adenosine receptor A1 (Homo sapiens, UniProt P30542); assay: Antagonist activity at human adenosine A1 receptor expressed in CHO cells assessed as inhibition of NECA-induced increase of intracellular calcium level after 5 hrs
T2 sequence (P30542 whole entry): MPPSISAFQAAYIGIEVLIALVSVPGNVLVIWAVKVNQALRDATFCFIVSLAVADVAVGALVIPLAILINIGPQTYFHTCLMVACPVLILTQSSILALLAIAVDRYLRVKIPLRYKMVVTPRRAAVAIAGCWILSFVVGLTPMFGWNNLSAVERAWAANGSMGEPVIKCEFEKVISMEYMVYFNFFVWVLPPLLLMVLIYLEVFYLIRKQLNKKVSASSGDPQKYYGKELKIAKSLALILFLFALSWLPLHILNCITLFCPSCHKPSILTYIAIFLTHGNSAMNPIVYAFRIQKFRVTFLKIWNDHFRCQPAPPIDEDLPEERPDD

[3] = target: T3, Adenosine receptor A3 (Homo sapiens) (UniProt P0DMS8); assay: Binding affinity to human adenosine A3 receptor expressed in CHO cells assessed as intracellular fluorescence level after 10 mins by confocal microscopic analysis; type: cell-based
T3 sequence (whole entry): T1 sequence (P0DMS8 whole entry)
How it was run: (§1)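 Live CHO cells stably expressing human A3 receptor were washed in HBS. They were preincubated 30 min at 37 °C with or without 100 nM MRS1220, then exposed to 25 nM fluorescent ligand for 10 min. Single equatorial confocal images were taken in the continued presence of ligand, using identical laser and detector settings. Images are representative of 3−5 experiments.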

[4] = target: T4, Adenosine receptor A1 (Homo sapiens) (UniProt P30542); assay: Binding affinity to human full length human adenosine A1 receptor expressed in CHO cells at 25 nM after 10 mins by confocal microscopic analysis; type: cell-based
T4 sequence (whole entry): T2 sequence (P30542 whole entry)
How it was run: (§2)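 Live CHO cells stably expressing human A1 receptor were washed in HBS. They were preincubated 30 min at 37 °C with or without 100 nM DPCPX, then exposed to fluorescent ligand (25 nM, or up to 100 nM) for 10 min. Single equatorial confocal images were taken using identical laser power, gain and offset.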

[5] = target: T4, Adenosine receptor A1 (Homo sapiens); assay: Binding affinity to human full length human adenosine A1 receptor expressed in CHO cells after 10 mins by confocal microscopic analysis in presence of DPCPX treated 30 mins before compound challenge; type: cell-based; how it was run: as §2
[6] = species on record: Homo sapiens; assay: Selectivity ratio of human A1 receptor to human A3 receptor
[7] = target: T3, Adenosine receptor A3 (Homo sapiens); assay: Binding affinity to human adenosine A3 receptor expressed in CHO cells assessed as intracellular fluorescence level after 10 mins by confocal microscopic analysis in presence of MRS1220 treated 30 mins before compound challenge; type: cell-based; how it was run: as §1
[8] = target: T5, Adenosine receptor A2b (Homo sapiens, UniProt P29275); assay: Antagonist activity at adenosine A2B receptor in HEK293 cells expressing glosensor cAMP biosensor assessed as inhibition of NECA-induced increase of intracellular cAMP level after 5 hrs; type: functional, cell-based
T5 sequence (P29275 whole entry): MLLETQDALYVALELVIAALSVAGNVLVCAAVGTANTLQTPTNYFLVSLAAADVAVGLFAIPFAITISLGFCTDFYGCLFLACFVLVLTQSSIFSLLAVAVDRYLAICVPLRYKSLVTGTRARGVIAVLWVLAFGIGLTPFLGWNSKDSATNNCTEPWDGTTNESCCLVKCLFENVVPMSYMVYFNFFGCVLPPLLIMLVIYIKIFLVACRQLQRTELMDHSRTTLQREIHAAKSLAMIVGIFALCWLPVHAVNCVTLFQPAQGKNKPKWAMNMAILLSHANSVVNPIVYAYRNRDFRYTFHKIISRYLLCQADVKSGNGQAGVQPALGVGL
How it was run: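 HEK293 cells stably expressing Glosensor cAMP biosensor, with endogenous human A2B receptor. Cells equilibrated 2 h at 37 °C in HBSS with 3% v/v Glosensor reagent. Antagonist added at 1.5 h, NECA at 2 h. Luminescence read every 2 min for 60 min; maximal read used. pKD estimated from rightward shift of NECA curve by 1 μM antagonist via dose ratio.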

[9] = target: T4, Adenosine receptor A1 (Homo sapiens); assay: Binding affinity to human full length human adenosine A1 receptor expressed in CHO cells up to 100 nM after 10 mins by confocal microscopic analysis; type: cell-based; how it was run: as §2

Which Kd [1] does the source give for `CCN1/C(=C/C=C/C=C/C2=[N+](CCCCCC(=O)NCCOCCOCCNC(=O)CCC(=O)Nc3nc4ccccc4n4c(=O)n(-c5ccc(OC)cc5)nc34)c3cc(S(=O)(=O)[O-])ccc3C2(C)C)C(C)(C)c2cc(S(=O)(=O)O)ccc21` here?
The Kd was 148 nM.

`COc1ccc(-n2nc3c(NC(=O)CCC(=O)NCCCCCCCCNC(=O)CCCCCNC(=O)COc4ccc(/C=C/C5=[N+]6C(=Cc7ccc(-c8cccs8)n7[B-]6(F)F)C=C5)cc4)nc4ccccc4n3c2=O)cc1` was tested. Which Kd [1] did it give?
The Kd was 16.6 nM.

Which Kd [1] does the source give for `COc1ccc(-n2nc3c(NC(=O)CN)nc4ccccc4n3c2=O)cc1` here?
Its Kd is 1.45 nM.

Which results are given for `COc1ccc(-n2nc3c(NC(=O)CCC(=O)NCCOCCOCCNC(=O)CCCCCNC(=O)COc4ccc(C5=[N+]6C(=Cc7ccc(-c8cccs8)n7[B-]6(F)F)C=C5)cc4)nc4ccccc4n3c2=O)cc1`?
Kd [2]: 166 nM; Activity [3]: Active; Activity [4]: Active; Activity [5]: inactive; Selectivity ratio [6]: 50; Activity [7]: Active; Kd [1]: 3.39 nM; Kd [8]: < 1000 nM

Which Kd [2] does the source give for `COc1ccc(-n2nc3c(NC(=O)CCC(=O)NCCOCCOCCNC(=O)CCCCCNC(=O)COc4ccc(/C=C/C5=[N+]6C(=Cc7ccc(-c8cccs8)n7[B-]6(F)F)C=C5)cc4)nc4ccccc4n3c2=O)cc1` here?
The Kd was 275 nM.

And the Activity [3]?
The Activity was “Active”.

And the Activity [9]?
The Activity was “inactive”.

And the Selectivity ratio [6]?
The Selectivity ratio was 650.

And the Activity [7]?
The Activity was “inactive”.

And the Kd [1]?
Its Kd is 0.437 nM.

And the Kd [8]?
The Kd was < 1000 nM.

How did the Kd [1] turn out when `COc1ccc(-n2nc3c(NC(=O)CCC(=O)NCCOCCOCCN)nc4ccccc4n3c2=O)cc1` was run?
Its Kd is 20.9 nM.

Which Kd [1] does the source give for `COc1ccc(-n2nc3c(NC(=O)CCC(=O)NCCCCCCCCN)nc4ccccc4n3c2=O)cc1` here?
Its Kd is 0.331 nM.

Which Kd [1] does the source give for `COc1ccc(-n2nc3c(NC(=O)CCC(=O)NCCOCCOCCNC(=O)CCOCCOCCOCCOCCOCCOCCOCCOCCOCCOCCOCCOCCNC(=O)c4ccc(-c5c6ccc(=[N+](C)C)cc-6oc6cc(N(C)C)ccc56)c(C(=O)[O-])c4)nc4ccccc4n3c2=O)cc1` here?
Its Kd is 5.62 nM.

For `COc1ccc(-n2nc3c(NC(=O)c4ccc(N)cc4)nc4ccccc4n3c2=O)cc1`, which Kd [1] is on record?
The Kd was 38 nM.
